High-throughput results (PubChem BioAssay)
Sampled rows, rich in hits. Any-hit rate of the full collection: about 12%.
KCC2 mod: KCC2 (human) Cl- transport modulation. Q9H2X9. KCC2 cells, thallium flux FluoZin-2 fluorescence. B-score of Tl+ flux slope (higher = more flux/activation; lower = inhibition) at 10 µM. 2.2% of 190,000 active. AID 1456;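 active = thallium flux slope and its plate-corrected score both differing from the plate sample mean at a set confidence after two filtering rounds, in either direction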;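 also: slope of fluorescence scaled to starting intensity during 10 to 20 s after thallium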
Diaphorase inh: counter-screen for diaphorase-based assays: diaphorase inhibitors and chemical oxidizers; diaphorase resazurin-to-resorufin fluorescence, NADH, 16 min; bacterial (C. kluyveri) enzyme, not human; inhibition, % at 20 µM; 0.69% of 190,000 active;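 active = primary screen inhibition at 20 µM above a set limit, cut at about 50% in these data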;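 also: plate controls were DMSO with full reaction for no effect and wells lacking NADH for full effect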
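System: Bacterial diaphorase enzyme (C. kluyveri) | Incubation: 16-min room-temperature incubation before reading | Benchmarks: No-NADH positive control and DMSO neutral control | Measured by: Resorufin fluorescence 544/590 nm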
WT yeast gro inh: growth inhibition of WT yeast, mitochondrial fusion screen; mitochondrial fusion phenotypic screen, WT strain; inhibition, % at 10 µM; 2.1% of 190,000 active; in the data active = inhibition above about 58%; tested in S. cerevisiae
L major viab: reduces viability of Leishmania major promastigotes; AID 1063; resazurin fluorescence viability; 9% of 200,000 active; inhibition, % at 10 µM; in the data active = inhibition above about 50%;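 also: promastigotes grown with compound for 44 hours at 28 °C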
ROMK mod: modulators of human ROMK potassium channel; AID 1918; B-score at 10 µM; P48048; 2% of 130,000 active; Tet-inducible ROMK, thallium flux fluorescence; actives lie on both sides;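 active = signal ratio slope over the read window, or its plate-corrected B-score, at least 3 SD from the plate mean, either direction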;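 also: B-score of the F/F0 ratio slope over 7 to 12 s after thallium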
Target sequence (P48048 whole entry, looked up): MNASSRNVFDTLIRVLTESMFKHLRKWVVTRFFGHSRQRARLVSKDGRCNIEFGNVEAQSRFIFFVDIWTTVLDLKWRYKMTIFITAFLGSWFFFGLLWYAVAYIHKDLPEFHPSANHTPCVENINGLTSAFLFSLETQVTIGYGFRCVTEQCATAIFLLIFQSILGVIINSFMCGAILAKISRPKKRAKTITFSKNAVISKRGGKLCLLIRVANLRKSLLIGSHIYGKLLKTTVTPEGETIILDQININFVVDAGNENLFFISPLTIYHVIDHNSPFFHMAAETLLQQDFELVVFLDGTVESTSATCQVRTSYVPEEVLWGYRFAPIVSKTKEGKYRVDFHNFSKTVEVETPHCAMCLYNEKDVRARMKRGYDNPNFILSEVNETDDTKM
Diaphorase act: diaphorase activation or chemical reduction counter-screen | Diaphorase/resazurin coupled assay, resorufin fluorescence, 16 min; hits give high values; 1 = vehicle wells, 0 = NADH-free wells | activation factor at 20 µM | 0.005% of 190,000 active | AID 1229;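 active = diaphorase activity raised at least twofold by the compound at 20 µM; inactive = activation factor below 2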
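Material: Clostridium kluyveri diaphorase, purified enzyme; Quantity: enzyme 0.07 U/mL final; Medium: HEPES pH 7.4 buffer with MgCl2 and Tween 20; Dosing: single compound dose of 20 µM, 1% DMSO final; Schedule: 16 min reaction at room temperature; Measured by: red resorufin fluorescence at 544/590 nm excitation/emission.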
Active calls of the source: *; · = no result given.

SMILES	KCC2 mod	Diaphorase inh	WT yeast gro inh	L major viab	ROMK mod	Diaphorase act
OC(CN1CCN(c2ccccc2)CC1)Cn1c2ccccc2c2ccccc21 (stereo not given)	1.3	24	10	9	0.084	0.8
COc1ccc(C(=O)Nc2ccc(Cl)cc2C(=O)NCCN2CCOCC2)cc1	0.56	1	71*	6	·	1
COc1cc(S(=O)(=O)NCCN2CCOCC2)c(OC)cc1Cl	0.71	14	-3	-1	-0.0056	0.9
Cc1cc(N2CCCC2)nc2ccc(NC(=S)NCCCN3CCC(C)CC3)cc12	0.34	-16	-8	100*	-1.5	1.2
CC(C)Nc1nnc(SCC(=O)Nc2ccc3c(c2)C(=O)c2ccccc2C3=O)s1	-0.084	52*	42	97*	·	0.5
O=C1SC(SCc2ccccc2)=N/C1=C\c1ccco1	-0.027	15	25	-8	·	0.8
Cc1ccc(S(=O)(=O)Nc2ccc(-c3nc4ccc(C)cc4s3)cc2)cc1	0.47	20	-4	1	·	0.8
CC(Oc1ccccc1)C(=O)NC1=NCCS1 (stereo not given)	-0.92	6	-4	-6	-0.42	0.9
O=C(O)c1cccc(C(=O)O)n1	·	71*	11	-4	0.76	0.3
O=C(NCC(=O)N(CCN1CCOCC1)C(C(=O)NC1CCCC1)c1ccccc1)c1cccs1 (stereo not given)	-0.46	7	-3	5	-0.57	0.9
COc1ccc(-c2cnnc(N/N=C/c3ccc(O)c(OC)c3)n2)cc1	0.6	10	20	54*	·	0.9
COc1cc(/C=N\NC(=O)c2ccc(Cn3cc(Br)c([N+](=O)[O-])n3)o2)cc(OC)c1O	-0.76	5	3	36	·	0.9
CCN(CC)c1nc(=S)nc(NC(C)(C)C)[nH]1	·	4	37	95*	0.38	1
CCOC(=O)C1=C(C)NC(C)=C(C(=O)OCC)C1C(=O)OCC(=O)c1ccc2c(c1)OCCO2	0.98	25	-25	65*	·	0.8
CCOc1ccc(C(=O)Nc2nnc(C(C)C)s2)cc1OCC	-0.37	1	13	87*	2.2	1
Cc1ccc2nc(Cl)c(C3CC(c4cccs4)=NN3C(=O)CCCC(=O)O)cc2c1 (stereo not given)	-2.2	6	5	57*	·	0.9
Cc1ccc(SC[C@H](c2ccccc2)N2CCN(CC(C)C)CCC2=O)cc1	-0.043	·	·	·	·	·
Cc1ccc(C)c(NC(=S)NNC(=O)c2csc3c2CCCC3)c1	79*	6	34	1	-0.73	0.9
CCOC(=O)c1c(C)[nH]c(N=Nc2cccc(C)c2)c1C	1.9	2	73*	9	0.39	1
NNc1ccc2c(C(F)(F)F)cc(C(F)(F)F)nc2n1	·	-17	-9	-9	0.22	1.2
O=C(NCCO)C(=O)c1c(-c2ccccc2)cc2ccccn12	0.2	14	-23	-13	0.79	0.9
O=C(CNC(=O)c1ccc(N2C(=O)c3ccccc3C2=O)cc1)OCC(=O)c1cccc2ccccc12	-0.063	11	-1	62*	1.3	0.9
COc1ccc(CN2CCN(C3CCSCC3)CC2CCO)c(C)c1C (stereo not given)	0.52	-8	2	88*	-0.6	1.1
COc1cc(OC)cc(C(=O)N[C@H](C(=O)Nc2cccc(S(=O)(=O)N3CCCC3)c2)C(C)C)c1	-0.0069	·	·	·	·	·
O=C(COc1ccc(Br)cc1CNCCCN1CCOCC1)Nc1ccccc1	-0.17	4	-13	91*	-1.7	1
SMILES	KCC2 mod	Diaphorase inh	WT yeast gro inh	L major viab	ROMK mod	Diaphorase act
CN(Cc1ccccc1)C(=O)CCSc1nc(-c2ccc3c(c2)OCO3)cc(C(F)(F)F)n1	-0.76	29	-2	16	·	0.7
COc1ccc(-c2[nH]c(-c3cc(OC)c4c(c3)OCO4)nc2-c2ccccc2)cc1	-0.55	15	63*	89*	-0.035	0.9
CC(Sc1ncnc2ccccc12)C(=O)Nc1ccc2c(c1)OCCO2 (stereo not given)	-0.38	2	-40	-5	·	1
N#Cc1ccc(/C=N/N=C(N)N)cc1	-0.97	4	-5	79*	-0.37	1
Cc1c(-n2cc(C(=O)c3cc(F)ccc3O)cc(C#N)c2=O)c(=O)n(-c2ccccc2)n1C	-0.95	-7	-1	6	0.34	1.1
CCN(CC)c1ccc(NC(=O)c2cc(Cl)ccc2OC)cc1	·	24	41	99*	1.3	0.8
CC(C)(C)N=C1NN=C(c2cc3ccccc3o2)CS1	0.44	29	67*	-6	·	0.7
CCOC(=O)N1CCN(S(=O)(=O)c2cc(C)c(C)cc2C)CC1	0.088	7	-1	0	0.15	0.9
c1ccc(C(c2ccccc2)N2CCN(C(c3ccccn3)c3nnnn3C3CCCC3)CC2)cc1 (stereo not given)	2.3	16	14	57*	-2.1	0.8
O=C(Nc1ccc2c(c1)OCCO2)c1cccc(S(=O)(=O)N2CCOCC2)c1	·	10	-10	-8	·	0.9
O=C(CN1CCOCC1)Nc1nc(-c2ccc3c(c2)CCN3S(=O)(=O)c2ccccc2)cs1	-0.72	13	-2	68*	·	0.9
COc1ccc(NC(=S)Nc2cccc(S(=O)(=O)N3CCCCC3)c2)cc1	0.022	8	-16	95*	·	0.9
C=CCNC(=S)Nc1nc2c(cc1C(=O)OCC)CCCC2	63*	9	16	40	0.57	0.9
CC(C)(C)NC(=O)CN(Cc1cccnc1)C(=O)c1csnn1	0.071	21	4	-8	1.3	0.8
O=C(COc1c(Br)cc(Br)c2cccnc12)N1CCc2ccccc2C1	·	28	65*	-4	-2.1	0.7
Cc1oc2c(c1C(=O)O)C(=O)c1ccccc1C2=O	0.061	7	-5	100*	-0.017	0.9
COc1ccc(N2CCN(/C(=N\S(=O)(=O)c3ccccc3)Nc3nc(C)cc(C)n3)CC2)cc1	-0.01	9	12	-10	·	0.9
CC(C)(C)CC(C)(C)NC(=S)NC1CCN(Cc2ccccc2)CC1	0.92	-2	15	89*	-0.39	1
COc1ccccc1NC(=O)CN1CCN(Cc2ccccc2)CC1	·	6	10	7	·	0.9
CC/C(=N\NC(C)=O)c1ccc(OC(F)F)cc1	-0.36	4	9	-1	0.61	1
CCn1c(SCc2ccc(OC)cc2)nnc1-c1ccncc1	·	5	-5	-5	·	1
CCc1ccc(OC2=NS(=O)(=O)c3ccccc32)cc1	-0.77	-10	-4	-3	-0.14	1.1
CCOC(=O)N1CCN(C(=O)CSc2ccc3nnc(-c4cccnc4)n3n2)CC1	-0.28	0	3	4	-0.7	1
